{"source": "ChEMBL document CHEMBL1138476", "about": "(J Med Chem, 2009)", "key": {"Canis familiaris [1]": {"tested_on": "Canis familiaris", "experiment": "Cardiovascular activity in dog assessed as increase in mean […] pressure at 3 mg to 5 mg/kg, iv by dose escalation study", "format": "functional, Canis lupus familiaris", "in_short": "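Anesthetized mongrel dogs on sodium pentobarbital, mechanically ventilated, with left ventricular and arterial pressure transducers and ECG. Four dogs received 6 min iv infusions at escalating 0.3, 1, 3 and 5 mg/kg, 30 min apart; four control dogs received vehicle on the same schedule. Mean arterial pressure and dP/dt were recorded; plasma was sampled after each infusion.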"}, "[2]": {"molecular_target": "T1, Substance-K receptor (Homo sapiens) (UniProt P21452)", "T1 sequence (whole entry)": "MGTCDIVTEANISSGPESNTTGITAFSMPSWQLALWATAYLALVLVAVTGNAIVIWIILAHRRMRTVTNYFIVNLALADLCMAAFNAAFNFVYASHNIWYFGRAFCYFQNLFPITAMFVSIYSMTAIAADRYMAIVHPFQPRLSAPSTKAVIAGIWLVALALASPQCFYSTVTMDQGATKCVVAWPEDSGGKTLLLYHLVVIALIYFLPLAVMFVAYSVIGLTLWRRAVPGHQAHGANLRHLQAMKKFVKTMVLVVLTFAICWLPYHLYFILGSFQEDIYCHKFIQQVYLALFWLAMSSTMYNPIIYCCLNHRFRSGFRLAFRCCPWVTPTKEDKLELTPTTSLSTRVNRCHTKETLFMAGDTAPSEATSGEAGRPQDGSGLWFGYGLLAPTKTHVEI", "experiment": "Inhibition of ligand binding in neurokinin 2 receptor", "parameters": "scale not given: the % may be the effect or the level left", "in_short": "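Screened at 10^-7 and 10^-5 M for binding inhibition, then taken to a dose–response on the human neurokinin 2 receptor. IC50 is based on two experiments.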"}, "[3]": {"molecular_target": "T2, Corticotropin-releasing factor-binding protein (Homo sapiens, UniProt P24387)", "T2 sequence (P24387 whole entry)": "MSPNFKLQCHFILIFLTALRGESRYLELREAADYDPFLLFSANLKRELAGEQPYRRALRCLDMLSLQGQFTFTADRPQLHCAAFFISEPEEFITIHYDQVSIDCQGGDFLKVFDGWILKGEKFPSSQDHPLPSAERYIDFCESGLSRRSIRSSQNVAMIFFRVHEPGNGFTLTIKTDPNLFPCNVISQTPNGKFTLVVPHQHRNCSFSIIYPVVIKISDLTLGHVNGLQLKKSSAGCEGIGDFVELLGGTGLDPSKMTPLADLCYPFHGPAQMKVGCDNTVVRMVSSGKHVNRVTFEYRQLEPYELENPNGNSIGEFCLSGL", "experiment": "Binding affinity to human recombinant CRF binding protein"}, "Canis familiaris [4]": {"tested_on": "Canis familiaris", "experiment": "Effect on respiratory function in spontaneously breathing mongrel dog assessed as change in intrapleural pressure at 5 mg/kg after intravenous infusion for 6 mins (RVb= -21.2+/-26.5 %)", "format": "functional, Canis lupus familiaris"}, "Canis familiaris [5]": {"tested_on": "Canis familiaris", "experiment": "Effect on respiratory function in spontaneously breathing mongrel dog assessed as change in intrapleural pressure at 5 mg/kg after intravenous infusion for 15 mins (RVb= 12.6+/-17.1 %)", "format": "functional, Canis lupus familiaris"}, "Canis familiaris [6]": {"tested_on": "Canis familiaris", "experiment": "Effect on respiratory function in spontaneously breathing mongrel dog assessed as change in intrapleural pressure at 5 mg/kg after intravenous infusion for 30 mins (RVb= -90.8+/-103 %)", "format": "functional, Canis lupus familiaris"}, "Rattus norvegicus [7]": {"tested_on": "Rattus norvegicus", "experiment": "Effect on acute renal function in rat assessed as change in osmolality in urine per 100 gm body weight at 30 mg/kg, po (RVb= 325+/-1.9 mg/dl)", "format": "functional"}, "Canis familiaris [8]": {"tested_on": "Canis familiaris", "experiment": "Effect on respiratory function in spontaneously breathing mongrel dog assessed as change in peak expiratory flow at 5 mg/kg after intravenous infusion for 60 mins (RVb= 0.4+/-6.7 %)", "format": "functional, Canis lupus familiaris"}, "Canis familiaris [9]": {"tested_on": "Canis familiaris", "experiment": "Effect on respiratory function in spontaneously breathing mongrel dog assessed as change in tidal volume at 5 mg/kg after intravenous infusion for 60 mins (RVb= 13.0+/-10.3 %)", "format": "functional, Canis lupus familiaris"}, "Canis familiaris [10]": {"tested_on": "Canis familiaris", "experiment": "Effect on respiratory function in spontaneously breathing mongrel dog assessed as change in pulmonary compliance at 5 mg/kg after intravenous infusion for 6 mins (RVb= 6.0+/-4.2 %)", "format": "functional, Canis lupus familiaris"}, "Canis familiaris [11]": {"tested_on": "Canis familiaris", "experiment": "Effect on respiratory function in spontaneously breathing mongrel dog assessed as change in heart rate at 5 mg/kg after intravenous infusion for 30 mins (RVb= -0.9+/-3.8 %)", "format": "functional, Canis lupus familiaris"}, "[12]": {"experiment": "Plasma concentration in spontaneously breathing dog at 5 mg/kg, iv after 60 mins", "format": "ADME, organism-based, Canis lupus familiaris", "parameters": "dose 5 mg/kg, route intravenous", "in_short": "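Spontaneously breathing, barbiturate-anesthetized mongrel dogs (n = 4) infused iv at 5.0 mg/kg over 6 min. Total pooled plasma concentrations taken at 6, 15, 30 and 60 min.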"}, "[13]": {"molecular_target": "T3, Corticotropin-releasing factor receptor 1 (Rattus norvegicus, UniProt P35353)", "T3 sequence (P35353 whole entry)": "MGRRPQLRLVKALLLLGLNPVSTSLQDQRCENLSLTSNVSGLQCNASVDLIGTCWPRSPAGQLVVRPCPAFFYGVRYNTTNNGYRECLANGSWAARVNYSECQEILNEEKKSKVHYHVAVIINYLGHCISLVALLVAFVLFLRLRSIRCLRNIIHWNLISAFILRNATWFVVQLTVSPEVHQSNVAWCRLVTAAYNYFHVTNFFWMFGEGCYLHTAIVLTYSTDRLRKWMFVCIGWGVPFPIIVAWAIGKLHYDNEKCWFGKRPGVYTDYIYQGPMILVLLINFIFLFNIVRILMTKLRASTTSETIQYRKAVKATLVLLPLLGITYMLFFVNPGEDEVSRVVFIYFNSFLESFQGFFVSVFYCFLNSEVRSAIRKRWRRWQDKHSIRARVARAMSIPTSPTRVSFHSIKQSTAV", "experiment": "Antagonist activity at CRF1 receptor in rat pituitary cells assessed as inhibition of CRF-mediated ACTH production", "format": "functional, cell-based, Pituitary gland cell"}, "Rattus norvegicus [14]": {"tested_on": "Rattus norvegicus", "experiment": "Toxicity in rat assessed as total distance traveled at 10 mg/kg, po after 1 hr by spontaneous locomotor test", "format": "functional", "in_short": "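Rat spontaneous locomotor activity test with oral dosing in 0.25% Methocel 1 h before testing, at doses up to 100 mg/kg. Values are mean ± SEM, with N rats per group, compared with the vehicle (zero-dose) group.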"}, "Rattus norvegicus [15]": {"tested_on": "Rattus norvegicus", "experiment": "Toxicity in rat assessed as time spent on rotarod at 1 mg/kg, po after 1 hr by rotarod test", "format": "organism-based", "parameters": "dose 1 mg/kg, route oral", "conditions": "in vivo", "in_short": "(§1)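 Rats (N = 8 per dose) dosed po in 0.25% Methocel 1 h before rotorod testing. Time on rotorod in s, given as mean ± SEM against a vehicle (zero dose) group.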"}, "Rattus norvegicus [16]": {"tested_on": "Rattus norvegicus", "experiment": "Toxicity in rat assessed as time spent on rotarod at 100 mg/kg, po after 1 hr by rotarod test", "format": "organism-based", "parameters": "dose 100 mg/kg, route oral", "conditions": "in vivo", "in_short": "as §1"}, "[17]": {"experiment": "Elimination half life in rat at 1 mg/kg, iv and 5 mg/kg, po", "format": "ADME, organism-based", "conditions": "in vivo, read-out: beta t1/2 (converted)", "in_short": "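Rats (n = 3) were dosed at 1 mg/kg iv in 10% DMAC, 70% propylene glycol and deionized water, and at 5 mg/kg po in 0.5% methylcellulose.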"}, "[18]": {"experiment": "Cmax in chimpanzee at 1 mg/kg, po", "format": "ADME, organism-based, Pan troglodytes", "parameters": "dose 1 mg/kg, route oral", "conditions": "in vivo", "in_short": "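Chimpanzee PK. Oral: 1 mg/kg in two alert animals, given as a 1 mg/mL suspension in 50–50 (v/v) 0.5% methylcellulose/Tang orange juice with 1% Tween-80. IV: 0.5 mg/kg in one animal in 10% DMAC, 70% propylene glycol and deionized water, infused over 10 min (0.2 mL/kg). EDTA blood was taken predose and at 2–96 h; iv sampling added 6, 15 and 30 min.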"}}, "data": [{"smiles": "CC[C@@H](C)Nc1nc(C)nc2c(-c3ccc(OC)nc3C)c(C)nn12", "note": "[PEXACERFONT]", "values": [{"measurement": "Activity", "setting": "Canis familiaris [1]", "result": 10, "unit": "mmHg"}, {"measurement": "Activity", "setting": "[2]", "result": 80, "unit": "%"}, {"measurement": "IC50", "setting": "[3]", "result": "> 1", "unit": "µM"}, {"measurement": "Activity", "setting": "Canis familiaris [4]", "result": 3.3, "unit": "%"}, {"measurement": "Activity", "setting": "Canis familiaris [5]", "result": 6.5, "unit": "%"}, {"measurement": "Activity", "setting": "Canis familiaris [6]", "result": 8.6, "unit": "%"}, {"measurement": "Activity", "setting": "Rattus norvegicus [7]", "result": 240, "unit": "milliosmole"}, {"measurement": "Activity", "setting": "Canis familiaris [8]", "result": 7.5, "unit": "%"}, {"measurement": "Activity", "setting": "Canis familiaris [9]", "result": 11.5, "unit": "%"}, {"measurement": "Activity", "setting": "Canis familiaris [10]", "result": -2.5, "unit": "%"}, {"measurement": "Activity", "setting": "Canis familiaris [11]", "result": -2.5, "unit": "%"}, {"measurement": "concentration at 1 h", "setting": "[12]", "result": 229, "unit": "nM"}, {"measurement": "IC50", "setting": "[13]", "result": 0.129, "unit": "µM"}, {"measurement": "Activity", "setting": "Rattus norvegicus [14]", "result": 3695, "unit": "cm"}, {"measurement": "Time", "setting": "Rattus norvegicus [15]", "result": 133, "unit": "s"}, {"measurement": "Time", "setting": "Rattus norvegicus [16]", "result": 121, "unit": "s"}, {"measurement": "half-life", "setting": "[17]", "result": 13.5, "unit": "h"}, {"measurement": "Cmax", "setting": "[18]", "result": 840, "unit": "nM"}]}]}
